# Shown are actives, neighbours in structure and some others; about 3.9% of the full set was active somewhere.
# CHOP UPR activ = apoptotic UPR (CHOP) activation; CHO-CHOP luciferase reporter, luminescence; percent of tunicamycin response over DMSO baseline; 330,000 compounds, 0.34% hits; activation, % at 10 µM;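 active = at 10 µM dose, activation of 40% or more, normalized to positive control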;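 note: 100% = tunicamycin at 10 µg/mL and 0% = DMSO alone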
#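 Test system: CHO CHOP reporter cells. Input: 500 CHO-CHOP cells per well. Medium: F12 with 10% FBS. Technique: luciferase luminescence. Measure: percent activation relative to tunicamycin control. Dosing: 10 µM compound, 0.5% DMSO. Timing: 16-18 h cell attachment, then 6 h compound exposure, 37 °C.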
# 697 NFkB inh = lowers PMA/ionomycin-induced NF-kB signal in 697 B cells; 697 B-cell NF-kB luciferase reporter, 16 h; inhibition, % at 4 µM; 330,000 compounds, 0.33% hits; in the data active = inhibition above about 35%
# UPR XBP1 act = activators of adaptive arm of unfolded protein response (XBP1). CHO-XBP1 luciferase reporter, IRE1-XBP1 UPR activation, luminescence; percent of tunicamycin response, DMSO as zero. activation, % at 20 µM. 330,000 compounds, 0.33% hits;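 active = versus positive control, 20 µM dose yields 30% or more activation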;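 note: 100% = tunicamycin at 10 µg/mL and 0% = DMSO only wells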
#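 incubation = overnight seeding at 37 °C, 6 h compound treatment at 37 °C | assay system = CHO-XBP1 cells stably carrying IRE1-XBP1-driven luciferase reporter | input = 1000 cells per well | detection = luciferase luminescence | dosing = single point, 20 µM final compound, 1% DMSO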
# Jurkat NFkB inh = inhibitors of the PMA/ionomycin-induced NF-kB reporter in Jurkat cells. inhibition, % at 4 µM. 330,000 compounds, 0.53% hits. PMA/ionomycin-induced NF-kB luciferase reporter, luminescence; in the data active = inhibition above about 50%
# CHOP inhibitor = blocks CHOP induction under ER stress; inhibition, % at 10 µM; 220,000 compounds, 3.8% hits; CHO-K1 CHOP-promoter luciferase, tunicamycin-induced, 15-18 h;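 active = compounds that reduced the stress-induced luciferase reporter signal by more than about 70% of percent inhibition, limit read from the data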;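 note: 0% = tunicamycin plus vehicle and 100% = wells without tunicamycin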
# Gli-Sufu block = blocks Gli-Sufu signaling in a luciferase reporter; Sufu-KO-LIGHT fibroblasts, Gli luciferase reporter luminescence; inhibition, % at 5 µM; 340,000 compounds, 0.74% hits; AID 588413;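 active = inhibition above about 55%, limit read from the data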;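 note: 0% = DMSO-treated cells and 100% = wells with medium but no cells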
# UPR CHOP confirm = apoptotic UPR (CHOP) activation, confirmed; CHO-CHOP cells, CHOP-luciferase reporter luminescence; percent of tunicamycin response, DMSO as zero; activation, % at 10 µM; 1,000 compounds, 64% hits; shares compounds with CHOP UPR activ; in the data active = activation above about 33%;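 note: 0% = DMSO wells and 100% = tunicamycin 10 µg/mL wells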
# * = called active by the depositor; . = no result shown.
SMILES,CHOP UPR activ,697 NFkB inh,UPR XBP1 act,Jurkat NFkB inh,CHOP inhibitor,Gli-Sufu block,UPR CHOP confirm
Cc1cc(-n2c(C)cc(C(=O)COc3ccc(F)c(F)c3)c2C)no1,2,-42,3,-10,.,-30,.
Cc1ccc(CSc2nnc(SCC(=O)N/N=C/C=C/c3ccco3)s2)cc1,3,31,-1,-2,41,-11,.
CCc1nc2c(c(=O)c3ccccc3n2C)c(=O)n1C1CCCCCC1,-4,-55,6,-1,60,12,.
COc1ccccc1NS(=O)(=O)c1cc(NC(=O)Nc2ccc(Cl)cc2Cl)ccc1N1CCCCC1,8,10,-1,2,24,-1,.
COc1ccc(-c2ccc(-c3nc4c(c(=O)[nH]c(=O)n4Cc4ccccc4)n3C)o2)c([N+](=O)[O-])c1,59*,16,17,-2,90*,24,41*
N#CC12COC3(CCCCC3C1(C#N)C#N)OC2=N (stereo not drawn),46*,7,-2,5,-82,3,43*
CN1CCN(C(=O)/C(=C\c2ccccc2)c2ccccc2)CC1,-2,-20,0,-6,-2,-9,.
COc1ccc(NC(=O)CN(C)C(=O)c2ccc(S(=O)(=O)Nc3ccccc3F)cc2)cc1,0,12,-3,-4,.,-1,.
CC(C)=CCc1c(O)ccc2c1OC(c1ccc(O)c(O)c1)CC2=O (stereo not drawn),69*,-16,15,18,41,17,27
O=C1C(c2ccccc2)=[N+]([O-])c2ccccc21,67*,-4,16,5,.,2,29
CC(C)CN(C(=O)C1CCC1)c1c(N)n(Cc2ccccc2)c(=O)[nH]c1=O,0,-6,2,13,.,0,.
O=S(=O)(Nc1cccc(S(=O)(=O)N2CCCC2)c1)c1cccc(Br)c1,-1,9,-3,-5,.,1,.
CC(C)N1CSC(=S)N(Cc2ccccc2)C1,75*,24,1,8,24,10,94*
O=c1c2ccccc2nc2c3ccccc3c3nncn3n12,.,.,.,.,42,-9,.
Cc1ccc(N2CCC(N3CCN(C)C(CCO)C3)CC2)cc1 (stereo not drawn),1,2,-2,-13,.,6,.
CSCCC(NC(=O)c1ccco1)C(=O)NCC(c1ccccc1)N(C)C (stereo not drawn),3,12,0,-2,.,5,.
COc1cccc(-c2nc(CS(=O)CC(=O)NCc3ccccc3)c(C)o2)c1 (stereo not drawn),69*,-9,-2,-11,4,10,0
Cc1nc([N+](=O)[O-])c(Br)n1CC(=O)c1ccc(Br)cc1,75*,-5,-3,9,-31,5,43*
COc1cc(/C=N/NC(N)=S)cc(Br)c1OCc1ccccc1F,52*,27,26,5,32,33,12
O=C(NCCc1ccc(F)cc1)c1coc(=O)c(Br)c1,125*,-39,-8,31,.,5,88*
Oc1c(Cl)cc(CN2CCOCC2)c2cccnc12,134*,24,20,8,.,24,128*
CCOC(=O)c1cnc(-n2nc(C)cc2C)nc1NCc1ccccc1,74*,-3,19,-5,-80,24,25
COc1ccc(-c2cc(C3CCN(CC(O)C(F)(F)F)CC3)[nH]n2)cc1 (stereo not drawn),2,2,-1,-5,.,-13,.
CC1CC1C(=O)N1CCN(S(=O)(=O)c2cccc(F)c2)CC1 (stereo not drawn),0,-1,-1,12,.,1,.
CS(=O)(=O)NNC(=O)Cn1nnc(-c2ccc(OCc3ccccc3Cl)cc2)n1,2,-29,2,3,.,-14,.
SMILES,CHOP UPR activ,697 NFkB inh,UPR XBP1 act,Jurkat NFkB inh,CHOP inhibitor,Gli-Sufu block,UPR CHOP confirm
O=C(NN=Cc1cccc([N+](=O)[O-])c1)c1cccc2ccccc12,.,.,.,.,.,-5,.
O=C(CN1CCN(c2ccccc2F)CC1)c1ccc(O)c(O)c1,108*,-63,49*,27,.,.,41*
COc1ccc(NC(=O)CN2C(=O)NC(C)(C3CC3)C2=O)cc1S(=O)(=O)N1CCOCC1 (stereo not drawn),1,13,-2,-17,.,6,.
CCOc1cc(/C=N\NC(=O)c2ccc(NC(=O)CC)cc2)ccc1OC(=O)c1ccccc1,57*,-7,26,1,75*,-2,4
Cc1ccc(-c2nc(SCC(=O)Nc3cc(C)on3)c3c(=O)n(C)c(=O)n(C)c3n2)cc1,58*,9,27,1,.,1,104*
COc1ccc(C(=O)CC(Nc2ccc([N+](=O)[O-])cc2)c2ccc(OC)cc2)cc1 (stereo not drawn),-2,10,-4,6,35,0,.
COc1ccc(C(=O)Sc2ccc(Cl)cc2)cc1OC,87*,25,14,15,50,11,58*
CCc1ccc(N(CC(=O)N2CCOCC2)S(C)(=O)=O)cc1,1,15,-1,10,.,29,.
Oc1ccc(-c2csc(-c3ccccc3)n2)cc1O,143*,-159,13,14,-92,-32,53*
CCOC(=O)c1ccc(NC2=CC(=O)C(=O)c3ccccc32)cc1,65*,-9,9,3,17,21,9
COc1ccccc1-c1sc2cc3c(cc2c1C#Cc1cncn1C)OCO3,4,2,3,0,.,8,.
COc1ccc(OC)c(N=Cc2c(O)c3ccccc3oc2=O)c1,134*,3,219*,-9,.,-2,114*
Oc1ccc(CN2CCN(Cc3ccccc3)CC2)c2cccnc12,71*,1,27,-4,-10,24,94*
COc1cc(/C=C2/CCc3ccccc3C2=O)cc(OC)c1OC,4,-52,6,-10,12,.,.
C/C(=C/CCC(C)C1CCC2(C)C3CCC4C(C)(C)C(=O)CCC4(C)C3=CCC12C)C(=O)O (stereo not drawn),.,.,.,.,45,.,.
C/C(CCc1oc2c(Br)cc(Br)cc2c1-c1ccc(C)o1)=N\O,89*,-36,7,-5,18,.,-2
O=C(c1cccc(-c2ccccc2F)c1)N1CC[C@@H](N2CCC(O)CC2)[C@H](O)C1,1,-8,-7,-7,.,2,.
NNC(=O)c1[nH]c(-c2ccccc2)cc1-c1ccccc1,0,11,-5,-8,.,-4,.
Oc1c(CN2CCc3ccccc3C2)cc(Cl)c2cccnc12,86*,-23,21,3,.,-1,325*

# Screening data deposited in PubChem BioAssay by several laboratories.
